Source: ChEMBL document CHEMBL2331338, “Steroidal constituents from the leaves of Hosta longipes and their inhibitory effects on nitric oxide production” (Bioorg Med Chem Lett, 2013)

Experiments:
[1] = Cytotoxicity against mouse BV2 cells assessed as cell viability at 20 uM by MTT assay; format: cell-based, BV-2; details: read-out: Activity
Outline: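 BV-2 cells exposed to 20 μM of each compound; viability expressed as percentage of the LPS-only treatment group; three independent experiments, mean SD.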

BV-2 = assay: Antineuroinflammatory activity in mouse BV2 cells assessed as inhibition of nitric oxide production treated 30 mins before LPS challenge measured after 24 hrs by Griess reagent method; format: functional, cell-based
Outline: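 Murine microglial BV-2 cells activated with LPS; NO production measured; IC50 taken as the concentration (μM) causing 50% inhibition of NO production in LPS-activated cells.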

[2] = Cytotoxicity against mouse BV2 cells assessed as cell viability by MTT assay; format: cell-based, BV-2; details: read-out: LD50 (the source's name)
Outline: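 Mouse microglial BV-2 cells activated with LPS and treated with each compound at 20 μM. Viability is expressed as a percentage of the LPS-only group. Values are averages of three independent experiments, given as mean SD.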

| Structure (SMILES) | viability at 20 µM [1] [%] | IC50 (BV-2) [µM] | CC50 [2] [µM] |
| --- | --- | --- | --- |
| CNC(=N)NCCC[C@H](N)C(=O)O [TILARGININE] | 102 | 14.3 | – |
| C[C@@H]1CC[C@@]2(OC1)O[C@H]1C[C@H]3[C@@H]4CC[C@H]5C[C@@H](O[C@@H]6O[C@H](CO)[C@H](O[C@@H]7O[C@H](CO)[C@@H](O)[C@H](O[C@@H]8OC[C@@H](O)[C@H](O)[C@H]8O)[C@H]7O[C@@H]7O[C@H](CO)[C@@H](O)[C@H](O)[C@H]7O)[C@H](O)[C@H]6O)[C@H](O)C[C@]5(C)[C@H]4CC[C@]3(C)[C@H]1[C@@H]2C | 89.6 | 17.7 | – |
| C[C@@H]1CC[C@@]2(OC1)O[C@H]1C[C@H]3[C@@H]4CC[C@H]5C[C@@H](O[C@@H]6O[C@H](CO)[C@H](O[C@@H]7O[C@H](CO)[C@@H](O)[C@H](O)[C@H]7O)[C@H](O)[C@H]6O[C@@H]6O[C@@H](C)[C@H](O)[C@@H](O)[C@H]6O)[C@H](O)C[C@]5(C)[C@H]4CC[C@]3(C)[C@H]1[C@@H]2C | 38.9 | 2.7 | 3.12 |
| C[C@@H]1CC[C@@]2(OC1)O[C@H]1C[C@H]3[C@@H]4CC[C@H]5C[C@@H](O[C@@H]6O[C@H](CO)[C@H](O[C@@H]7O[C@H](CO)[C@@H](O)[C@H](O[C@@H]8OC[C@@H](O[C@@H]9O[C@@H](C)[C@H](O)[C@@H](O)[C@H]9O)[C@H](O)[C@H]8O)[C@H]7O[C@@H]7O[C@H](CO)[C@@H](O)[C@H](O)[C@H]7O)[C@H](O)[C@H]6O)[C@H](O)C[C@]5(C)[C@H]4CC[C@]3(C)[C@H]1[C@@H]2C | 86.4 | 13.2 | – |
| C[C@H](CC[C@H](O)[C@@H](C)[C@H]1[C@@H](O)C[C@H]2[C@@H]3CCC4=CC(=O)CC[C@]4(C)[C@H]3C[C@@H](O)[C@]12C)CO[C@@H]1O[C@H](CO)[C@@H](O)[C@H](O)[C@H]1O | 94.8 | 46.3 | – |
| C[C@@H](CO)CC[C@H](O)[C@@H](C)[C@H]1[C@@H](O)C[C@H]2[C@@H]3CCC4=CC(=O)CC[C@]4(C)[C@H]3C[C@@H](O)[C@]12C | 93.4 | > 200 | – |
